In general, Ki refers to a measure of affinity in units of concentration, obtained from inhibition or displacement. For orientation: IC50 means the concentration at which inhibition is half-maximal. What is called fraction unbound is free concentration divided by total concentration. High values mean weak binding, low ones extensive binding. The microsomal CLint is the rate of metabolic loss divided by the concentration. As usually defined, the Kp is the ratio of the level in a tissue or fluid to that in plasma or blood. For orientation: Kd means the equilibrium constant for the complex coming apart. Low values mean a tighter complex, high ones a looser complex.

The record followed here is ChEMBL document CHEMBL1144571, “ABP688, a novel selective and high affinity ligand for the labeling of mGlu5 receptors: identification, in vitro pharmacology, pharmacokinetic and biodistribution studies” (Bioorg Med Chem, 2007).

Data set [1] addresses T1, Metabotropic glutamate receptor 5 (Rattus norvegicus, UniProt P31424). Description: Displacement of [3H]ABP688 from mGluR5 in rat brain membrane. The data set is classed as cell membranes. For orientation: Loss of bound radioactivity is the signal in a displacement assay; it reports binding, not function.
The target in data set [2] is T2, Metabotropic glutamate receptor 5 (Homo sapiens, UniProt P41594). Description: Displacement of [3H]ABP688 from human mGluR5 receptor expressed in L (tk-) cells. It is filed as cell-based.
Data set [3] deals with T2, Metabotropic glutamate receptor 5. Description: Displacement of [3H]M-MPEP from human mGluR5 receptor expressed in L (tk-) cells. The data set is classed as cell-based. Summed up:
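Membranes from L(tk-) cells expressing recombinant human mGluR5, incubated with 2 nM [3H]-M-MPEP over a range of competitor concentrations. Non-specific binding was taken with 1 µM unlabeled M-MPEP. Readout is percent specific binding.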

Data set [4] shares this target. Description: Activity at human recombinant mGluR5 expressed in L(tk-) cells assessed as inhibition of quisqualate-induced phosphoinositol accumulation. The data set is classed as functional, cell-based.
For data set [5] the target is unchanged. Description: Activity at human recombinant mGluR5 expressed in L(tk-) cells assessed as inhibition of glutamate-induced calcium release. It is filed as functional, cell-based.
The target in data set [6] is Metabotropic glutamate receptor 1 (Homo sapiens) (UniProt Q13255). Description: Activity at human recombinant mGluR1 expressed in L(tk-) cells assessed as inhibition of quisqualate-induced phosphoinositol accumulation at 10 uM. It is filed as functional, cell-based. Summed up: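 Inhibition of quisqualate (40 µM)-stimulated PI accumulation in hmGluR1-expressing cells cultured in glutamate-free DMEM (2 mM L-glutamine, proline, 10% dialyzed FCS, geneticin). Percent control ± SD, n = 3 independent determinations, each in triplicate.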

The target is the same in data set [7]. Description: Activity at human recombinant mGluR1 expressed in L(tk-) cells assessed as basal phosphoinositol level.
Data set [8] concerns Plasma. Description: Drug distribution in rat plasma. It is filed as ADME, cell-free. In outline:
(§1)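 Fresh heparinized rat or human blood spiked with [3H]ABP688 (5–500,000 pg/mL) at 37 °C. Plasma separated by centrifugation (1500g, 10 min, 37 °C), total radioactivity counted in plasma and blood, hematocrit measured (n = 3). Plasma fraction fP (%) = (Cp/Cb)·(1−H)·100.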

The test system of data set [9] is Plasma. Description: Drug distribution in human plasma. The data set is classed as ADME, cell-free. In outline: as §1
Data set [10] can be described thus: Protein binding in rat plasma as percentage unbound. The data set is classed as ADME, cell-free. In outline:
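Rat or human plasma spiked with [3H]ABP688 (50–500,000 pg/mL) and ultrafiltered at 37 °C through a 30 kDa cut-off device. Radioactivity in ultrafiltrate (Cu) and in sample before filtration (Cp) counted by liquid scintillation; fu (%) = Cu/Cp·100.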

Data set [11] can be described thus: Metabolic stability assessed as intrinsic clearance in Sprague-Dawley rat liver microsomes. It is filed as ADME, Microsome. In outline: (§2)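 Pooled liver microsomes (male Sprague-Dawley rat; mixed-gender Caucasian human), 0.2 mg protein/mL, incubated with [3H]ABP688 (0.92 µmol/L) for 40 min at 37 °C in 0.1 M sodium phosphate pH 7.4 containing 4 mM UDPGA, 1 mM β-NADPH and 5 mM MgCl2. Parent depletion tracked by on-line radio-HPLC; intrinsic clearance from parent kinetics.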

A short description of data set [12]: Ratio of drug levels in brain to plasma in Wistar rat at 4 ug/kg, iv. The following applies: brain and plasma, 0.004 mg/kg. The data set is classed as ADME, organism-based. In outline:
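Male Wistar rats (220–250 g) given 4 µg/kg [³H]ABP688 iv into the surgically exposed femoral vein under slight isoflurane anaesthesia, in EtOH/glucose 5% (1:99 v/v) at 1 mL/kg. Groups of n = 3 per sampling time over about 2.5 h. Plasma and brain were taken. Total radioactivity was read by liquid scintillation, and parent compound by LC-RID with unlabelled internal standard. Values are means ± SD.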

A short description of data set [13]: Volume of distribution in Wistar rat at 4 ug/kg, iv. The data set is classed as ADME, organism-based. As to conditions: in vivo, 0.004 mg/kg, read-out: Vss. Summed up:
(§3)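 Male Wistar rats (220–250 g) given 4 µg/kg [3H]ABP688 in EtOH/5% glucose (1:99), 1 mL/kg, into the exposed femoral vein under light isoflurane. n = 3 per time point; plasma and tissues collected, total radioactivity by scintillation, parent by LC-radiodetection with unlabeled internal standard. Bi-exponential compartmental PK analysis.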

Data set [14] can be described thus: Metabolic stability assessed as intrinsic clearance in human liver microsomes. The data set is classed as ADME, Microsome. Summed up: as §2
For orientation: Liver microsomes are a subcellular fraction often used to study metabolism.

The target of data set [15] is T1, Metabotropic glutamate receptor 5. Description: Binding affinity at mGluR5 in rat brain membrane. The data set is classed as cell membranes. In outline: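 Rat whole-brain membranes in Na-HEPES buffer (110 mM NaCl, 1.2 mM MgCl2, 5 mM KCl, 2.5 mM CaCl2), pH 8.0. Competition against fixed 1.5 nM [3H]ABP688, equilibrated 60 min at 37 °C, then filtered on glass-fibre and counted by liquid scintillation, in triplicate. Ki derived by Cheng–Prusoff from non-linear curve fits.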

In data set [16] the test system is Brain. Description: Drug level in Wistar rat brain at 4 ug/kg, iv after 5 mins. It is filed as ADME, organism-based. As to conditions: in vivo, 0.004 mg/kg. Summed up: as §3
Data set [17] deals with Rattus norvegicus. Description: Drug uptake in Wistar rat at 4 ug/kg, iv. It is filed as ADME, organism-based. As to conditions: in vivo, 0.004 mg/kg. In outline:
as §3

Data set [18] concerns Brain. Description: Drug uptake in Wistar rat brain at 4 µg/kg, iv. As to conditions: in vivo.

Active and inactive are the calls of the source. Some results are limits rather than exact numbers.

T1 sequence (P31424 whole entry): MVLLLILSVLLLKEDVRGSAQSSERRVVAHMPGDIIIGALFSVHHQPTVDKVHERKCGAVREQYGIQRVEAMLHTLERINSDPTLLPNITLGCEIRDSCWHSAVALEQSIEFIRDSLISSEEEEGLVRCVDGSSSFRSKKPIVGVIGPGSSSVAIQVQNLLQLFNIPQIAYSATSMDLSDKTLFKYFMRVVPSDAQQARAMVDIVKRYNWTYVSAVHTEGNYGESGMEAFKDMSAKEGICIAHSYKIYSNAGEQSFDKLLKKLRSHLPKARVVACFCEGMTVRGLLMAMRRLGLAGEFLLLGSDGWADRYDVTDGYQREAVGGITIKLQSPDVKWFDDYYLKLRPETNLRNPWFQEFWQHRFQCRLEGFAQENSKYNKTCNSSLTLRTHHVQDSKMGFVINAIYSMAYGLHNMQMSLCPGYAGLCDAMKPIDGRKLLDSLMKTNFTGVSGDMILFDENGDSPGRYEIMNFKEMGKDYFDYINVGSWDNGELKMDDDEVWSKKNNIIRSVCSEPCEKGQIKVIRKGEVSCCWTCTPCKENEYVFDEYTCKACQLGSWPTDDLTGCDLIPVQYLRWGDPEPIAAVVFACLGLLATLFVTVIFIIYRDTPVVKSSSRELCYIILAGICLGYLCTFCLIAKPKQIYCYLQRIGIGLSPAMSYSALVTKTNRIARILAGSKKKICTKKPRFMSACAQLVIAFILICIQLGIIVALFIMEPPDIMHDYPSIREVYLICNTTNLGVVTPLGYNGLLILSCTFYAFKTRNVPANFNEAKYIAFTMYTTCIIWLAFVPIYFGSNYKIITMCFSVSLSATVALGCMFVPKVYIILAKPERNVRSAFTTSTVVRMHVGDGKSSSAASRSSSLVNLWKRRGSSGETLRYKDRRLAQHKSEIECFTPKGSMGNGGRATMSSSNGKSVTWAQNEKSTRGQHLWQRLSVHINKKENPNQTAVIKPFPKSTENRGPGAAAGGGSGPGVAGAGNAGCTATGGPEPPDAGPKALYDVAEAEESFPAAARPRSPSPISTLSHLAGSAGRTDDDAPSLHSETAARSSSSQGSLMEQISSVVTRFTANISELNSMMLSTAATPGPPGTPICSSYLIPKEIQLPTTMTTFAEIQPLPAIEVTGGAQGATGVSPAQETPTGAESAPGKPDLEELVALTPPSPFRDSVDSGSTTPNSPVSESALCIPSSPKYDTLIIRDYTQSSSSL
T2 sequence (P41594 whole entry): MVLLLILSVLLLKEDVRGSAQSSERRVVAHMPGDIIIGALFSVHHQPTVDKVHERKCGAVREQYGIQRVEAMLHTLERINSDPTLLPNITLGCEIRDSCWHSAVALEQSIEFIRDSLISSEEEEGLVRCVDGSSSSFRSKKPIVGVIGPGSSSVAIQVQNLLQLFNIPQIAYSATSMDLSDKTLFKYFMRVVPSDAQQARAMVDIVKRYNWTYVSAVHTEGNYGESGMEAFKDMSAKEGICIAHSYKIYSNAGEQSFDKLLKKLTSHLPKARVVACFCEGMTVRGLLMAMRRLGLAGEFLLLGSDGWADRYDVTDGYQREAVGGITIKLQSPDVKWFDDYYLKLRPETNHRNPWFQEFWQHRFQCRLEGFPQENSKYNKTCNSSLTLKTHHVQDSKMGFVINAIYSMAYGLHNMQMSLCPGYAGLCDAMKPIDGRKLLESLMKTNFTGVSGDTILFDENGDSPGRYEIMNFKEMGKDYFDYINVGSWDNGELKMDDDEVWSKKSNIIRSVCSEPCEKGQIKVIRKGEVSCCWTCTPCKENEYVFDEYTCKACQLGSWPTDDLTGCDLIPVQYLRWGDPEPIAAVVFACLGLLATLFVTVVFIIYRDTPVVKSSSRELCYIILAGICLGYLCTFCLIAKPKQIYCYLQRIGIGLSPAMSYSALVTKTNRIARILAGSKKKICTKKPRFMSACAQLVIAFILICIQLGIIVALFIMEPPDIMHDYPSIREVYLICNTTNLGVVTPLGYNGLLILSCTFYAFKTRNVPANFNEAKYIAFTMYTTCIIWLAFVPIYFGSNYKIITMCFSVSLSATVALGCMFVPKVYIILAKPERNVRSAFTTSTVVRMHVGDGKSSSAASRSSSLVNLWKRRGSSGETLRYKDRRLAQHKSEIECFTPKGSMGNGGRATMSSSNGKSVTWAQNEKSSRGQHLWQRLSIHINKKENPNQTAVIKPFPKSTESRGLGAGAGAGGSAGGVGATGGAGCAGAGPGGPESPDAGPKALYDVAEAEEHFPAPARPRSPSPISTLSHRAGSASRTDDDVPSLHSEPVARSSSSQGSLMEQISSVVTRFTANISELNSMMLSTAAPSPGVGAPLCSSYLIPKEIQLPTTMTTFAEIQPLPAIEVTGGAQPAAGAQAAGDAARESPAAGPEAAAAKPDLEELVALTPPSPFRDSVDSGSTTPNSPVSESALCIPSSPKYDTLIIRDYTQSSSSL
Sequence of Metabotropic glutamate receptor 1 (Homo sapiens) (Q13255 19-1194 limits assumed): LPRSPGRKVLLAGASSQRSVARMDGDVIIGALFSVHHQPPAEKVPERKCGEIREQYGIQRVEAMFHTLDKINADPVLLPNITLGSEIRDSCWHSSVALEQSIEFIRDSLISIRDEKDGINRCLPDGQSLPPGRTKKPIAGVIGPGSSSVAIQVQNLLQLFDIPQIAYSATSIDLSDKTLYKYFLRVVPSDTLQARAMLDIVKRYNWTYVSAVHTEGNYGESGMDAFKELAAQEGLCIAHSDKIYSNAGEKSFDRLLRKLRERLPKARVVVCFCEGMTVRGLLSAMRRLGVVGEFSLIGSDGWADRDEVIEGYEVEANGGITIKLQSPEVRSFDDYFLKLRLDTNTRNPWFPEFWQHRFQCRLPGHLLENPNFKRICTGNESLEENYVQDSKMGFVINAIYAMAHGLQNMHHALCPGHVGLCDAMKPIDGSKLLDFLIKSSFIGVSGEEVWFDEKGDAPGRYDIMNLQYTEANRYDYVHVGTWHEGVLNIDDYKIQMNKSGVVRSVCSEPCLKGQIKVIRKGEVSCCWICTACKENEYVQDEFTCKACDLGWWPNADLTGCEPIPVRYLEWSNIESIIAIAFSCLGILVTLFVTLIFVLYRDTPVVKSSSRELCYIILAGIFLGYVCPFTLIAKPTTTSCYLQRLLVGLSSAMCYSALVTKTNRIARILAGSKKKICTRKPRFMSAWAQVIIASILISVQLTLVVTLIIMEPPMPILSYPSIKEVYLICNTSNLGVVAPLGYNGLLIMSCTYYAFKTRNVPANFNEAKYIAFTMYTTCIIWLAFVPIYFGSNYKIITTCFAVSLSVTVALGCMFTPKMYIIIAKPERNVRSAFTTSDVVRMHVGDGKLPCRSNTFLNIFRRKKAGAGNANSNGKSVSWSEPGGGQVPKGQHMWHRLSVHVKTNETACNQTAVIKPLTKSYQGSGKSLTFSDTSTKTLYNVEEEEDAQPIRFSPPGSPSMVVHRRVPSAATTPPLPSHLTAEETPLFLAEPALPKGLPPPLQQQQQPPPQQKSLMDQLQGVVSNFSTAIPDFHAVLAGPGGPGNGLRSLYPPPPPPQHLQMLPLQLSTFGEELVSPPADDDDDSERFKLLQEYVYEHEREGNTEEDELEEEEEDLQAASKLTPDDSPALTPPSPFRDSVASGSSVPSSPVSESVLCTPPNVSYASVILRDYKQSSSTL

`CCOC(=O)[C@]12CC1/C(=N\O)c1ccccc1O2` (some centres not stated) [CPCCOET]: the Ki in [1] is more than 10000 nM; in data set [2], more than 100000 nM.
Take `COc1cccc(C#Cc2cccc(C)n2)c1` [M-MPEP]: the affinity in [1] corresponds to a Ki of 11 nM.
Turning to `CO/N=C1/C=C(C#Cc2cccc(C)n2)CCC1`, the inhibitory constant (Ki) in [1] amounted to 1.8 nM; in data set [3], 3.5 nM; in data set [2], 1.7 nM. Further, the values for the IC50 in [3], in [4] and in data set [5] were 7 nM, 2.4 nM and 2.3 nM, respectively. The outcome in [6] and in data set [7] was inactive.
As to `[3H]C([3H])([3H])O/N=C1/C=C(C#Cc2cccc(C)n2)CCC1`, the Activity in [8] amounted to 76%; in data set [9], 92%; in [16], 21 pmol/g. The molecule further yielded an unbound share (fraction unbound) in data set [10] of 0.068. The microsomal CLint in [11] and in data set [14] was 150 µL/min/mg throughout. In [12], the Kp worked out at 20. The Vd in [13] worked out at 11 L/kg. The Kd in data set [15] came out at 2.3 nM. Also, the Drug uptake in data set [17] was determined as 21 %ID; in data set [18] it was 0.8 %ID.
